Experimental findings from ChEMBL document CHEMBL1140016, “Arylpropanolamines: selective beta3 agonists arising from strategies to mitigate phase I metabolic transformations” (Bioorg Med Chem Lett, 2007) are described below.

For assay [1], the target named is T1, Beta-3 adrenergic receptor (Homo sapiens, UniProt P13945). As to the kind of experiment: Displacement of [125I]iodocyanopindolol from cloned human adrenergic beta-3 receptor expressed in CHO cells. The assay is classed as cell-based.
Target sequence in this assay (P13945 whole entry): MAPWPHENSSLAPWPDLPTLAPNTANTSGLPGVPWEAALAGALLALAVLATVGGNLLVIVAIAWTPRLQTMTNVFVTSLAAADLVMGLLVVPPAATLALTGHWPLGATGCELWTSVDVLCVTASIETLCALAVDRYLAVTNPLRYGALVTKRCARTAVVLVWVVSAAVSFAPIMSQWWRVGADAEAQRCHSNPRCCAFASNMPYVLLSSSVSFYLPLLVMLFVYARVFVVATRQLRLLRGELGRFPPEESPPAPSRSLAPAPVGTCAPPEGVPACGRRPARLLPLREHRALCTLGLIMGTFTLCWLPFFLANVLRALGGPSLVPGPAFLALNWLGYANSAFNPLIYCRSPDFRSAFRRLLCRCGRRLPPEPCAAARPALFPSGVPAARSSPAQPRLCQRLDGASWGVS
In assay [2] the target is T1, Beta-3 adrenergic receptor. As to the kind of experiment: Intrinsic activity at human cloned adrenergic beta3 receptor expressed in CHO cells assessed as cAMP accumulation relative to isoproterenol. The assay is classed as functional, cell-based. On the technique in general: Changes in cAMP serve as a functional read-out for many G protein-coupled receptors.
Target sequence in this assay (P13945 whole entry, looked up): as the sequence (P13945 whole entry) above
The target of assay [3] is Beta-1 adrenergic receptor (Homo sapiens, UniProt P08588). Nature of the assay: Displacement of [125I]iodocyanopindolol from human cloned adrenergic beta-1 receptor expressed in CHO cells. The assay is classed as cell-based. On the technique in general: In a radioligand displacement assay an active substance lowers the binding of a labelled ligand.
The target in assay [4] is Beta-2 adrenergic receptor (Homo sapiens, UniProt P07550). Nature of the assay: Displacement of [125I]iodocyanopindolol from human cloned adrenergic beta-2 receptor expressed in CHO cells. The assay is classed as cell-based.
The species named for assay [5] is Homo sapiens. Nature of the assay: Selectivity ratio of Ki for human adrenergic beta-1 receptor to Ki for human adrenergic beta-3 receptor.
For assay [6], the species on record is Homo sapiens. As to the kind of experiment: Selectivity ratio of Ki for adrenergic beta2 receptor Ki for adrenergic beta-3 receptor.
The target of assay [7] is Beta-1 adrenergic receptor (Cavia porcellus) (UniProt B0FL73). Nature of the assay: Intrinsic activity at adrenergic beta-1 receptor in spontaneously beating guinea pig atria assessed as acceleration in contraction relative to isoproterenol.
Assay [8] concerns African green monkey. As to the kind of experiment: Effect on potassium levels in African green monkey serum at 0.1 mg/kg, iv. The assay is classed as functional, Chlorocebus sabaeus. Also noted: unit not given beside the values. The essentials:
(§1)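 Single iv dose given to ketamine-sedated African green monkeys, either 0.1 or 0.5 mg/kg as the line states. Three read-outs were recorded after dosing: change in serum free fatty acids (β3 lipolysis), change in serum K+ (a decrease is β2-mediated) and change in heart rate (β1/β2 tachycardia). Changes were tested for significance at P < 0.05.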

The subject of assay [9] is African green monkey. As to the kind of experiment: Effect on tachycardia in African green monkey assessed as change in heart rate at 0.1 mg/kg, iv. The assay is classed as functional, Chlorocebus sabaeus. The essentials: as §1
Assay [10] deals with African green monkey. Nature of the assay: Effect on African green monkey assessed as change in free fatty acid level at 0.1 mg/kg, iv. The assay is classed as functional, Chlorocebus sabaeus. The essentials:
as §1

The term Ki denotes the dissociation constant of the complex between target and ligand, obtained from inhibition or displacement.

Sequence of Beta-1 adrenergic receptor (P08588 whole entry): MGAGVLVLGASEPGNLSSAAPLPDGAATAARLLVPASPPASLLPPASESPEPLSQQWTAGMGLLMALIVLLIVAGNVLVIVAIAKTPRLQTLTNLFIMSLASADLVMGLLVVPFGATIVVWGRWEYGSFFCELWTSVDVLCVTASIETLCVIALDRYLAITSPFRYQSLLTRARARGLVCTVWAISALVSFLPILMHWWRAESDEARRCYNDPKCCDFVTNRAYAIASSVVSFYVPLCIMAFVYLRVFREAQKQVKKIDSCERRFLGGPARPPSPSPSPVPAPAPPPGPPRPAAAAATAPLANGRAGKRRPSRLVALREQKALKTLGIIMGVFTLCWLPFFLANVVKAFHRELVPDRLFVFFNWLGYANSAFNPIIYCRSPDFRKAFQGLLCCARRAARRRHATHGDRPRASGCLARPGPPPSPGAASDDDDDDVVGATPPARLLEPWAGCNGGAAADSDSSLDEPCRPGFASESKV
Sequence of Beta-1 adrenergic receptor (Cavia porcellus) (B0FL73 1-467): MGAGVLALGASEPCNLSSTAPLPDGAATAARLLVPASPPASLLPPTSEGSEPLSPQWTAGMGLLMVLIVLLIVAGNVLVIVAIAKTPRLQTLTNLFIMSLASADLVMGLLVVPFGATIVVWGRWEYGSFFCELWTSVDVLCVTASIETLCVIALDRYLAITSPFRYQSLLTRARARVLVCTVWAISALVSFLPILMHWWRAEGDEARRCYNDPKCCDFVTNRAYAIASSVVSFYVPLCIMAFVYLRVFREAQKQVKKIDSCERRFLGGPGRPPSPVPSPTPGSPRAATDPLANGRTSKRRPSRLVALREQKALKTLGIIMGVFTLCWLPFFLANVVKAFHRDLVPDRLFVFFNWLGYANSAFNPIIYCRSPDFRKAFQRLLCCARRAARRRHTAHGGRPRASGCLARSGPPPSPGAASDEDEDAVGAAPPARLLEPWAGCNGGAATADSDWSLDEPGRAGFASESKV
Sequence of Beta-2 adrenergic receptor (P07550 whole entry): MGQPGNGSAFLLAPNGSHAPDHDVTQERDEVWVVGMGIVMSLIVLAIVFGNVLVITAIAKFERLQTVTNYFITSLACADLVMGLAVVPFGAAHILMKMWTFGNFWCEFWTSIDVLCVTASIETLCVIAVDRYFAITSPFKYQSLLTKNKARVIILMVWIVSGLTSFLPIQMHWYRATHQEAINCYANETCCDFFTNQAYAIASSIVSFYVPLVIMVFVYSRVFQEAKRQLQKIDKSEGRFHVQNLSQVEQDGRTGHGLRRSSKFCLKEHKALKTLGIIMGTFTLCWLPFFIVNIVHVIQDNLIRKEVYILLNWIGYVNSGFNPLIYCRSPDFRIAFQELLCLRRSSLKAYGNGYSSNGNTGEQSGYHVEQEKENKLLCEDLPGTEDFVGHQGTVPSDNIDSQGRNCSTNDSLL

In the case of `COc1ccc([C@@H](Cc2ccccc2)NC[C@@H](O)Cc2ccc(O)c(NS(C)(=O)=O)c2)cc1O`, the Ki in [1] worked out at 0.008 µM; in assay [3], 3.2 µM; in assay [4] it was 1.07 µM. In addition, the Intrinsic activity in assay [2] worked out at 70%.
Regarding `CS(=O)(=O)Nc1cc(C[C@@H](O)CN[C@@H](CCc2ccccc2)c2ccc(OC(F)F)c(OC(F)F)c2)ccc1O`, the inhibitory constant (Ki) in assay [1] was 0.059 µM; in assay [3], 0.49 µM; in [4], 0.071 µM. Moreover, in assay [2], the Intrinsic activity came to 86%. In addition, the values for the Ratio Ki in the assay listed under Homo sapiens [5] and in the assay listed under Homo sapiens [6] were 8 and 1, respectively.
Consider `COc1ccc([C@H](CCc2cccc(Cl)c2)NC[C@H](O)Cc2ccc(O)c(NS(C)(=O)=O)c2)cc1OC`, for which the Ki stood at 0.029 µM in assay [1], 0.42 µM in assay [3] and 0.026 µM in [4]. Besides, the Intrinsic activity in assay [2] was 57%. Also, the Ratio Ki in the assay filed under Homo sapiens [5] came to 14; in the assay filed under Homo sapiens [6] it was 1.
`CS(=O)(=O)Nc1cc([C@@H](O)CN)ccc1O`: in assay [1], the affinity corresponds to a Ki of 17 µM. Besides, the Intrinsic activity in assay [2] worked out at 93%.
As to `COc1cccc([C@@H](Cc2ccccc2)NC[C@@H](O)Cc2ccc(O)c(NS(C)(=O)=O)c2)c1`, the Ki in [1] is 0.11 µM; in [3] it was 3.6 µM; in assay [4] it was 0.35 µM. The Intrinsic activity in assay [2] stood at 44%.
For `COc1ccc([C@@H](Cc2ccc(Cl)cc2)NC[C@@H](O)Cc2ccc(O)c(NS(C)(=O)=O)c2)cc1OC`, the Ki in [1] amounted to 0.024 µM. Further, the Intrinsic activity in [2] is 68%. The Ratio Ki in the assay listed under Homo sapiens [5] came out at 24; in the assay filed under Homo sapiens [6] it was 6.
For `COc1ccc([C@@H](Cc2ccccc2Cl)NC[C@@H](O)Cc2ccc(O)c(NS(C)(=O)=O)c2)cc1OC`, in assay [1], the Ki was determined as 0.007 µM. Also, the Intrinsic activity in [2] was 65%. The Ratio Ki is 58 in the assay listed under Homo sapiens [5] and 13 in the assay listed under Homo sapiens [6].
For the compound `COc1ccc([C@@H](Cc2ccccc2)NC[C@H](O)Cc2ccc(O)c(NS(C)(=O)=O)c2)cc1`, the Ki in assay [1] is 0.46 µM; in assay [3], more than 10 µM; in assay [4], 3.1 µM. Further, the values for the Intrinsic activity in assay [2] and in assay [7] were 30% and 0%, respectively.
As to `COc1ccc([C@@H](Cc2ccccc2)NC[C@@H](O)Cc2ccc(O)c(NS(C)(=O)=O)c2)cc1`, the Ki was 0.053 µM in assay [1], 6 µM in assay [3] and 0.51 µM in assay [4]. Moreover, the Intrinsic activity in assay [2] was determined as 65%.
Turning to `COc1ccc([C@H](NC[C@H](O)c2ccc(O)c(NS(C)(=O)=O)c2)C(=O)Nc2ccccc2)cc1` (stereo in doubt; 1a), in [2], the Intrinsic activity stood at 119%.
In the case of `CS(=O)(=O)Nc1cc(C[C@H](O)CN[C@H](Cc2ccccc2)c2ccc(Cl)c(Cl)c2)ccc1O`, the Ki in [1] is 0.133 µM; in assay [3], 1.5 µM; in assay [4] it was 0.038 µM. The Intrinsic activity in assay [2] is 70%.
For `COc1ccc([C@H](CCc2ccccc2Cl)NC[C@H](O)Cc2ccc(O)c(NS(C)(=O)=O)c2)cc1OC`, the figures for the Ki in assay [1], in [3] and in [4] were 0.007 µM, 0.27 µM and 0.057 µM, respectively. The Intrinsic activity in [2] worked out at 73%. In addition, the Ratio Ki in the assay filed under Homo sapiens [5] is 39; in the assay filed under Homo sapiens [6], 8.
Consider `COc1ccc([C@H](Cc2ccccc2)NC[C@@H](O)Cc2ccc(O)c(NS(C)(=O)=O)c2)cc1OC`, for which the Ki was found to be 0.009 µM in assay [1], 0.56 µM in assay [3] and 0.024 µM in assay [4]. Besides, the Intrinsic activity in assay [2] was 62%; in assay [7], 75%.
Turning to `COc1cccc([C@H](CCc2ccccc2)NC[C@H](O)Cc2ccc(O)c(NS(C)(=O)=O)c2)c1`, the Ki in [1] was determined as 0.39 µM; in assay [3], 0.57 µM; in [4], 0.2 µM. Besides, the Intrinsic activity in assay [2] worked out at 44%. In addition, the Ratio Ki in the assay listed under Homo sapiens [5] came out at 1; in the assay listed under Homo sapiens [6], 0.5.
With `COc1ccc([C@@H](Cc2cccc(Cl)c2)NC[C@@H](O)Cc2ccc(O)c(NS(C)(=O)=O)c2)cc1OC`, affinity in [1] was put at a Ki of 0.006 µM. The Intrinsic activity in assay [2] is 68%. The Ratio Ki in the assay filed under Homo sapiens [5] came out at 52; in the assay filed under Homo sapiens [6], 13. Also, the figures for the Activity in the assay on African green monkey [8], with African green monkey [9] and with African green monkey [10] were -0.55, 6 and 0.92, respectively.
As for `COc1ccc(C(C)(C)NC[C@H](O)c2ccc(O)c(NS(C)(=O)=O)c2F)cc1`, the affinity in [1], expressed as Ki, was 0.2 µM. In addition, the Intrinsic activity in [2] was found to be 88%.
For the compound `CS(=O)(=O)Nc1c(O)ccc([C@@H](O)CN[C@H](Cc2ccccc2)c2ccc(OC(F)F)cc2)c1F`, the Ki in assay [1] turned out to be 0.27 µM. The Intrinsic activity in [2] came to 77%.
As to `COc1cccc([C@@H](Cc2ccccc2)NC[C@H](O)Cc2ccc(O)c(NS(C)(=O)=O)c2)c1`, the Ki is 1.1 µM in assay [1], more than 10 µM in assay [3] and 2.7 µM in assay [4]. Also, the Intrinsic activity was 27% in assay [2] and 0% in assay [7].
As to `CS(=O)(=O)Nc1cc(OC[C@@H](O)CN)ccc1O`, affinity in assay [1] was put at a Ki of 15 µM. Further, the Intrinsic activity in [2] was 47%. For the same compound, the Ratio Ki in the assay listed under Homo sapiens [5] stood at 0.08; in the assay filed under Homo sapiens [6], 0.04.
Take `CS(=O)(=O)Nc1c(O)ccc([C@@H](O)CN)c1F`: the Ki in assay [1] was 120 µM. In addition, the Intrinsic activity in assay [2] turned out to be 0%.
In assay [1], `COc1ccc(CNC[C@H](O)CCc2ccc(O)c(NS(C)(=O)=O)c2)cc1` returned a Ki of 3.7 µM. Also, in assay [2], the Intrinsic activity turned out to be 42%. For the same compound, the Ratio Ki in the assay listed under Homo sapiens [5] and in the assay filed under Homo sapiens [6] was 1 each time.
On to `COc1ccc([C@H](CCc2ccccc2)NC[C@H](O)Cc2ccc(O)c(NS(C)(=O)=O)c2)cc1`, for which the Ki worked out at 0.031 µM in assay [1], 0.73 µM in [3] and 0.28 µM in assay [4]. Besides, in assay [2], the Intrinsic activity was found to be 93%. Also, the Ratio Ki in the assay listed under Homo sapiens [5] turned out to be 24; in the assay listed under Homo sapiens [6] it was 9.
For the compound `CS(=O)(=O)Nc1cc(C[C@H](O)CN[C@H](Cc2ccccc2)c2ccc(OC(F)F)c(OC(F)F)c2)ccc1O`, the Ki in [1] came out at 0.019 µM; in assay [3], 0.69 µM; in assay [4], 0.102 µM. Further, the Intrinsic activity in [2] worked out at 60%; in [7], 0%.
The compound `COc1ccc([C@@H](Cc2ccccc2)NC[C@H](O)CCc2ccc(O)c(NS(C)(=O)=O)c2)cc1OC` registered a Ki in [1] of 0.16 µM. In addition, the Intrinsic activity in assay [2] turned out to be 60%. Besides, the Ratio Ki stood at 112 in the assay filed under Homo sapiens [5] and 27 in the assay listed under Homo sapiens [6].
On the same counts, the results for `COc1ccc(CCNCC(O)Cc2ccc(O)c(NS(C)(=O)=O)c2)cc1OC` (configuration not stated) are 7.3 µM, 35%, 0.6 and 0.1.
In assay [1], `CS(=O)(=O)Nc1cc(OC[C@@H](O)CN[C@H](Cc2ccccc2)c2ccc(OC(F)F)cc2)ccc1O` gave a Ki of 0.005 µM. Besides, the Intrinsic activity in assay [2] is 48%. Besides, the Ratio Ki in the assay listed under Homo sapiens [5] came to 66; in the assay listed under Homo sapiens [6], 7.
For the compound `COc1ccc([C@H](NC[C@H](O)c2ccc(O)c(NS(C)(=O)=O)c2F)C(=O)Nc2ccccc2)cc1`, in assay [2], the Intrinsic activity is 58%.
In turn, `COc1ccc(C(C)(C)NC[C@H](O)c2ccc(O)c(NS(C)(=O)=O)c2)cc1` registered a Ki in assay [1] of 0.007 µM. The Intrinsic activity in [2] is 86%.
`CS(=O)(=O)Nc1cc(C[C@H](O)CNC(c2ccc(OC(F)F)cc2)c2ccc(OC(F)F)cc2)ccc1O`: in assay [1], the Ki amounted to 0.34 µM. In addition, the Intrinsic activity in assay [2] came out at 60%. In addition, the Ratio Ki was determined as 3 in the assay filed under Homo sapiens [5] and 0.6 in the assay listed under Homo sapiens [6].
In the same order, the values of `COc1ccc(CNC[C@H](O)COc2ccc(O)c(NS(C)(=O)=O)c2)cc1` are 0.36 µM, 46%, 3 and 0.4.
On the same counts, the results for `COc1ccc(CNCC(O)Cc2ccc(O)c(NS(C)(=O)=O)c2)cc1` (configuration not stated) are 1.1 µM, 50%, 2 and 0.3.
In the same order, the values of `COc1ccc(CC(Cc2ccc(OC)c(OC)c2)NC[C@@H](O)Cc2ccc(O)c(NS(C)(=O)=O)c2)cc1OC` are 0.17 µM, 75%, 3 and 0.2.
Regarding `CS(=O)(=O)Nc1cc(CC[C@@H](O)CN[C@H](Cc2ccccc2)c2ccc(OC(F)F)cc2)ccc1O`, affinity in [1] was put at a Ki of 0.88 µM. The Intrinsic activity in assay [2] was 40%. The Ratio Ki was found to be 38 in the assay filed under Homo sapiens [5] and 7 in the assay listed under Homo sapiens [6].
Consider `COc1ccc([C@H](Cc2ccccc2)NC[C@H](O)Cc2ccc(O)c(NS(C)(=O)=O)c2)cc1OC`, for which the Ki stood at 0.15 µM in assay [1], 47 µM in assay [3] and 0.82 µM in assay [4]. Also, the results for the Intrinsic activity in assay [2] and in assay [7] were 70% and 48%, respectively.
On the same counts, the results for `COc1ccc([C@@H](Cc2ccccc2)NC[C@H](O)Cc2ccc(O)c(NS(C)(=O)=O)c2)cc1OC` are 0.025 µM, more than 10 µM, 1.5 µM, 43% and 0%.
Regarding `COc1ccc([C@@H](Cc2ccccc2)NC[C@H](O)COc2ccc(O)c(NS(C)(=O)=O)c2)cc1OC`, in [1], the affinity corresponds to a Ki of 0.003 µM. Further, the Intrinsic activity in assay [2] was found to be 67%. The figures for the Ratio Ki in the assay filed under Homo sapiens [5] and in the assay listed under Homo sapiens [6] were 120 and 15, respectively.
